DDE Tn7 FP inh: inhibitors of Tn7 peptide binding to fibrin DD(E), primary screen, biochemical, fluorescence polarization, human fibrin, Tn7 probe | Fibrinogen beta chain (Homo sapiens), P02675 | FP displacement of FITC-Tn7 peptide from fibrin DD(E); 0% = median of compound wells per plate | inhibition, % at 8.3 µM | 0.13% of 370,000 active | AID 720508, 2013;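 active means inhibition above the mean of compounds falling within the control limits plus 3 SD of them, cut at about 14% in these data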;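 further: 0% = plate median of compound wells and 100% = 10 µM Aha-Tn7 peptide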
Target sequence (P02675 whole entry, looked up): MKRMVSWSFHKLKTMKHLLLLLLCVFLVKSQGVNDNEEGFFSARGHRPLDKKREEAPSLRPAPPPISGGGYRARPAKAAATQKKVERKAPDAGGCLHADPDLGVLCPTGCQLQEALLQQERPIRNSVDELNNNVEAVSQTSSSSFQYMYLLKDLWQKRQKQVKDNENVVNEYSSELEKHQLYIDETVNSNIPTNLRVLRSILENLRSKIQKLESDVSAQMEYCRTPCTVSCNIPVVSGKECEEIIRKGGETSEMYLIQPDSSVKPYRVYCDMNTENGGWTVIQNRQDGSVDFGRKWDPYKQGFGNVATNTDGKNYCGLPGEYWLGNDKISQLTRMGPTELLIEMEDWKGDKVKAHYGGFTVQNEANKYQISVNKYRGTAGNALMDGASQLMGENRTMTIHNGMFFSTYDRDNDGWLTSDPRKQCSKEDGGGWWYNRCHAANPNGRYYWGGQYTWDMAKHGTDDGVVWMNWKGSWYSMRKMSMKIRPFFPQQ
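Assay system: human fibrin DD(E). Input: DD(E) 2 µM final. Medium: Tris buffer with calcium and detergent, pH 7.8. Compound dosing: single point at 8.3 µM. Timing: 10 min plus 3 h, room temperature. Technique: fluorescence polarization of the labelled Tn7 tracer. Read-out: percent inhibition. Replicates: singlicate testing.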
TCR CD3 inh: inhibitors of human TCR-CD3 interaction, primary screen, biochemical, fluorescence, TAMRA-labeled TCR probe. inhibition, % at 9.4 µM. 0.37% of 360,000 active. T-cell receptor (TCR);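 further: recombinant mutant TCR 2C K166C tagged with TAMRA read by polarization; 0% = receptor in buffer alone and 100% = receptor with positive control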
HTRA1 inhibitor: HTRA1 serine protease inhibitors, primary screen, biochemical, fluorescence polarization, HTS; Q92743; recombinant HTRA1, FP-rhodamine activity-based probe; inhibition, % at 5.96 µM; 0.5% of 340,000 active; in the data active means inhibition above about 36%;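 further: 0% = enzyme with DMSO and 100% = wells lacking enzyme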
Tn6 DDE FP: inhibitors of Tn6 peptide binding to fibrin DD(E), primary screen, biochemical, fluorescence polarization, human fibrin, Tn6 probe. 0.21% of 370,000 active. AID 720509, 2013. inhibition, % at 8.3 µM. Fibrinogen beta chain (Homo sapiens), P02675. Fibrin DD(E) TRITC-Tn6 fluorescence polarization displacement;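 active means inhibition above a per-campaign cutoff: mean of compounds within control limits plus 3 SD, cut at about 15% in these data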;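 further: 0% = median of all compound wells on the plate and 100% = blocking peptide control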
SIAE inh: human SIAE inhibitors, primary screen, biochemical, fluorescence polarization, FP-Rh probe, 1536-well HTS | Sialate O-acetylesterase (Homo sapiens), Q9HAT2 | SIAE FP-Rh probe binding | inhibition, % at 9.66 µM | 0.69% of 370,000 active | AID 1053197, 2014;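 active means inhibition above a cutoff: mean of compounds within the control limits plus 3 SD of those, cut at about 17% in these data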;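 further: 0% = plate median of compound wells and 100% = probe without SIAE protein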
mABHD4 FP: ABHD4 inhibitors, primary screen, biochemical, fluorescence polarization, mouse; (Lyso)-N-acylphosphatidylethanolamine lipase (Mus musculus), Q8VD66; purified mABHD4, FP-Rh probe fluorescence polarization; inhibition, % at 8.92 µM; 0.54% of 370,000 active; AID 720543, 2013;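 active means inhibition exceeding the mean over every tested compound plus 3 SD, cut at about 30% in these data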;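 further: 0% = plate median of compound wells and 100% = S159A mutant with DMSO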
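System: mouse ABHD4 enzyme, wild type / Medium: HEPES pH 7.0, NaCl, Pluronic buffer / Reagent: FP-Rh activity-based fluorescent probe / Control set: S159A mutant high control, sample median low control / Detection: fluorescence polarization with parallel and perpendicular emission, 525/598 nm / Schedule: 45 min + 60 min at 25 °C / Compound dosing: 8.92 µM, single dose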
HTRA1 conf: HTRA1 protease inhibitors, retest, confirmation, biochemical, fluorescence polarization; 66% of 1,600 active; inhibition, % at 5.96 µM; AID 540248, 2011; recombinant HTRA1, FP-rhodamine activity-based probe; shares compounds with HTRA1 inhibitor;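 active means mean inhibition over three repeats above a set limit taken from the earlier primary screen, cut at about 37% in these data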;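 further: 0% = HTRA1 with DMSO and 100% = wells lacking HTRA1; inhibitors block probe binding so polarization drops and inhibition rises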
BSA probe FL: compounds interfering with TAMRA-BSA probe, counter-screen for TCR-CD3 interaction inhibitor project, biochemical, fluorescence, TAMRA-labeled BSA. shares compounds with TCR CD3 inh. TAMRA-labeled BSA probe fluorescence counterscreen. inhibition, % at 9.4 µM. 10% of 1,200 active. AID 652035, 2013; in the data active means inhibition above about 23%;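 further: 0% = buffer low control and 100% = reference high control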
TCR-CD3 inh conf: TCR-CD3 interaction inhibitors, retest, confirmation, biochemical, fluorescence, TAMRA-labeled TCR probe; shares compounds with TCR CD3 inh; inhibition, % at 9.4 µM; TAMRA-labeled TCR probe fluorescence binding assay; 48% of 1,200 active
ABHD4 confirm: ABHD4 inhibitors, retest, confirmation, biochemical, fluorescence polarization, mouse. shares compounds with mABHD4 FP. purified mABHD4, FP-Rh probe fluorescence polarization. inhibition, % at 8.92 µM. 55% of 1,800 active. AID 720658, 2013;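 active means mean inhibition across replicates above the hit cutoff set in the primary screen, cut at about 30% in these data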;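 further: 0% = wild-type ABHD4 with DMSO and 100% = catalytically dead S159A mutant with DMSO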
SIAE inh conf: human SIAE inhibitors, retest, confirmation, biochemical, fluorescence polarization, FP-Rh probe, triplicate | shares compounds with SIAE inh | SIAE FP-Rh activity-based probe | inhibition, % at 9.66 µM | 13% of 2,300 active | AID 1117263, 2014;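 active means mean inhibition of the replicates above the hit cutoff set in the primary screen, cut at about 17% in these data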;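 further: 0% = SIAE with DMSO and probe and 100% = probe without SIAE; inhibitors lower polarization as more probe stays unbound to SIAE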
Numbers without * were called inactive; . = no result given. Only some compounds are listed: those with a hit (about 1.8% of all), similar ones and a draw of the others. Unless noted, no stated cut-off is given here; in the data, active means inhibition above about 19%; inactive means the rest.

SMILES	DDE Tn7 FP inh	TCR CD3 inh	HTRA1 inhibitor	Tn6 DDE FP	SIAE inh	mABHD4 FP	HTRA1 conf	SIAE inh conf	others
CCCCCCn1cc(CN2CC=CS2(=O)=O)nn1	-5	.	.	-5	0	7	.	.
O=C1COc2ccc(C(=O)COC(=O)c3ccco3)cc2N1	2	1	2	-11	-3	3	.	.
CCN(CC)Cc1cc(Nc2c3ccccc3nc3c4ccccc4n(C)c23)cc(CN(CC)CC)c1O	-7	9	38*	-4	17*	33*	18	4
COc1ccc(O)c(/C=N/Nc2nc3ccccc3[nH]2)c1	8	-9	-4	-8	12	21	.	.
COC(=O)C1CN(Cc2cn(CCC3OCCO3)nn2)CCS(=O)(=O)N1Cc1ccc(OC)cc1 (stereo not drawn)	-6	.	.	1	3	4	.	.
CC(=O)NC(c1ccc(Cl)cc1Cl)c1ccc2cccnc2c1O (stereo not drawn)	-4	-10	73*	-7	20*	16	67*	16
O=S1(=O)c2ccc(Br)cc2OC[C@@H](c2ccccc2)N1Cc1cn(CCC2OCCCO2)nn1	0	.	.	7	-2	8	.	.
C[C@H](O)[C@@H]1C(=O)N2CCc3c([nH]c4cccc(-c5ccccc5)c34)[C@@H]2C[C@@H]1N(C)C(=O)Nc1ccccc1	3	5	.	5	5	-4	.	.
Cc1ccc(-n2c(O)c(/C=N/Nc3ccc(S(=O)(=O)N4CCOCC4)cc3[N+](=O)[O-])c3ccccc3c2=O)c(C)c1	1	-8	48*	-6	21*	26	156*	0
CCCCOc1ccc(C2OC34CCCCC3C(C#N)(C#N)C2(C#N)C(=N)O4)cc1 (stereo not drawn)	.	.	25	.	.	.	.	.
COc1ccc2nc3cc(Cl)ccc3c(Nc3cc(C(C)C)c(O)cc3C)c2c1	7	-9	38*	0	29*	40*	29	14	ABHD4 confirm=51*
COC(=O)C1CN(Cc2ccc(Cl)cc2)CCS(=O)(=O)N1Cc1cn(Cc2ccccc2)nn1 (stereo not drawn)	-3	.	.	-8	2	3	.	.
CCCOc1ccc(C(=O)N2CCC(Oc3cccnc3)CC2)cc1	-5	.	.	3	3	4	.	.
O=C1NCCC12C(=O)Nc1ccccc12 (stereo not drawn)	-6	3	2	0	2	2	.	.
N#C/C(=C\c1ccc(O)c(O)c1)C(=O)Nc1cccc2ncccc12	-6	72*	52*	-5	29*	28	39*	0	BSA probe FL=-21;TCR-CD3 inh conf=60*
CCCCNC(=O)c1ccc2nc(-c3ccco3)c(-c3ccco3)nc2c1	-6	23*	53*	-13	27*	60*	39*	8	BSA probe FL=-9;TCR-CD3 inh conf=16;ABHD4 confirm=52*
c1ccc(-c2cccc(CNc3nc(-c4ccccn4)nnc3-c3ccccc3)c2)cc1	-19	.	.	-22	-9	4	.	.
Oc1ccc(C=Nc2ccc(N3CCOCC3)cc2)c(O)c1	-2	-5	35	4	6	27	.	.
CCOc1ccc2c(c1)C(=O)c1cc(OCC(=O)O)ccc1-2	-6	2	1	0	-9	2	.	.
COC(=O)C(Cc1ccc(O)cc1)NS(=O)(=O)Cc1ccccc1 (stereo not drawn)	2	-4	.	0	1	-2	.	.
O=C1OC(Nc2cc(Br)cc3cccnc23)c2ccccc21 (stereo not drawn)	4	37*	45*	12	34*	88*	13	.	BSA probe FL=7;TCR-CD3 inh conf=7
CCCCC(=O)NC(c1ccc(N(CC)CC)cc1)c1ccc2cccnc2c1O (stereo not drawn)	-8	-8	60*	-7	18*	14	66*	15
O=C(C(=O)N1CCN(S(=O)(=O)c2ccc(Cl)cc2)CC1)c1cccc(C(F)(F)F)c1	0	-9	.	-5	-4	-10	.	.
CC1=CC(C)(C)N2C(=O)C(=Nc3ccc(O)cc3)c3cccc1c32	-6	42*	53*	6	22*	60*	10	7	BSA probe FL=5;TCR-CD3 inh conf=1;ABHD4 confirm=28
COc1ccccc1N1CCN(Cc2cc(Br)c(O)c3ncccc23)CC1	-3	3	55*	1	29*	22	82*	22*
SMILES	DDE Tn7 FP inh	TCR CD3 inh	HTRA1 inhibitor	Tn6 DDE FP	SIAE inh	mABHD4 FP	HTRA1 conf	SIAE inh conf	others
COC(=O)COc1ccc(NC(=O)C(c2ccccc2)c2ccccc2)cc1	-9	-4	-6	-5	1	1	.	.
CC(=O)c1sc(N/N=C\c2ccc(N(C)C)cc2)nc1C	4	1	12	2	1	12	.	.
Cc1ccc(NC(=O)CCCN2C(=O)/C(=C/C=C/c3ccccc3)SC2=S)cc1	-5	1	-37	-2	-2	-4	.	.
S=C(Nc1ccc(N2CCOCC2)cc1)Nc1ccc2nc(-c3ccco3)c(-c3ccco3)nc2c1	4	9	48*	-6	21*	38*	32	5	ABHD4 confirm=42*
O=C(NCCN1CCC(Cc2ccccc2)CC1)C1CCCN(S(=O)(=O)c2ccccc2[N+](=O)[O-])C1 (stereo not drawn)	-4	.	.	5	2	6	.	.
CCCCCCCCCCCCCCC(O)C[N+](C)(CCO)CCO (stereo not drawn)	2	0	54*	1	-7	45*	55*	.	ABHD4 confirm=48*
